Laboratory results as given in ChEMBL document CHEMBL1147385, “Kinase inhibitors from Polygonum cuspidatum” (J Nat Prod, 1993).
In brackets after ≈: the same amount, converted by molar mass.

Assays:
[1] = Inhibition of bovine thymus p56LCK; design: species or system Bos taurus
Method in brief: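 Partially purified p56lck from bovine thymus (through butyl-agarose step). Compounds were dissolved in DMSO, with 8% DMSO present in all assays. Emodin served as reference compound.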

Protein kinase C (PKC) = assay: Inhibition of rat brain PKC
Method in brief: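 Rat brain PKC, partially purified and mainly alpha/beta isoforms, acting on lysine-rich histone (30 μg). Partial activation by phosphatidylserine 8 μg/ml plus TPA 3 nM, no calcium, EGTA present, 20 mM Tris-Cl pH 7.4. Run 10 min at 30°, duplicates. Samples spotted on P81 paper, Cerenkov counted, no-enzyme blanks subtracted. IC50 from logarithmic interpolation over ten-fold dilutions, 0.16–160 μg/ml.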

| Structure (SMILES) | IC50 [1] | IC50 (Protein kinase C (PKC)) |
| --- | --- | --- |
| Oc1ccc(/C=C\c2cc(O)cc(O)c2)cc1 [CIS-RESVERATROL] | 5 ×10¹ ug/ml | 3 ×10¹ ug/ml |
| Cc1cc(O)c2c(c1)C(=O)c1cc(O)cc(O)c1C2=O [EMODIN] | 10 µg/mL (≈ 37 µM) |  |
| Oc1ccc(/C=C/c2cc(O)cc(O)c2)cc1 [RESVERATROL] | 6 ×10¹ ug/ml | 4 ×10¹ ug/ml |
| CN1CCN(CCCN2c3ccccc3Sc3ccc(C(F)(F)F)cc32)CC1 [TRIFLUOPERAZINE] |  | 30 µg/mL (≈ 73.6 µM) |

Next, values leading:

| IC50 [1] | IC50 (Protein kinase C (PKC)) | Structure (SMILES) |
| --- | --- | --- |
| > 8 ×10² ug/ml | 6 µg/mL (≈ 15.4 µM) | OC[C@H]1O[C@@H](Oc2ccc(/C=C\c3cc(O)cc(O)c3)cc2)[C@H](O)[C@@H](O)[C@@H]1O |
| 2 ×10² ug/ml | 3 µg/mL (≈ 7.68 µM) | OC[C@H]1O[C@@H](Oc2ccc(/C=C/c3cc(O)cc(O)c3)cc2)[C@H](O)[C@@H](O)[C@@H]1O [GOB C] |
| 2 ×10² ug/ml | 2 ×10² ug/ml | OC[C@H]1O[C@@H](Oc2cc(O)cc(/C=C/c3ccc(O)cc3)c2)[C@H](O)[C@@H](O)[C@@H]1O [PICEID] |
| 5 ×10² ug/ml | 2 ×10² ug/ml | OC[C@H]1O[C@@H](Oc2cc(O)cc(/C=C\c3ccc(O)cc3)c2)[C@H](O)[C@@H](O)[C@@H]1O [Z-PICEID] |
